Tests used:
[1] = target: T1, Sodium- and chloride-dependent glycine transporter 1 (Homo sapiens, UniProt P48067); assay: Inhibition of [3H]glycine uptake at GlyT1
T1 sequence (P48067 whole entry): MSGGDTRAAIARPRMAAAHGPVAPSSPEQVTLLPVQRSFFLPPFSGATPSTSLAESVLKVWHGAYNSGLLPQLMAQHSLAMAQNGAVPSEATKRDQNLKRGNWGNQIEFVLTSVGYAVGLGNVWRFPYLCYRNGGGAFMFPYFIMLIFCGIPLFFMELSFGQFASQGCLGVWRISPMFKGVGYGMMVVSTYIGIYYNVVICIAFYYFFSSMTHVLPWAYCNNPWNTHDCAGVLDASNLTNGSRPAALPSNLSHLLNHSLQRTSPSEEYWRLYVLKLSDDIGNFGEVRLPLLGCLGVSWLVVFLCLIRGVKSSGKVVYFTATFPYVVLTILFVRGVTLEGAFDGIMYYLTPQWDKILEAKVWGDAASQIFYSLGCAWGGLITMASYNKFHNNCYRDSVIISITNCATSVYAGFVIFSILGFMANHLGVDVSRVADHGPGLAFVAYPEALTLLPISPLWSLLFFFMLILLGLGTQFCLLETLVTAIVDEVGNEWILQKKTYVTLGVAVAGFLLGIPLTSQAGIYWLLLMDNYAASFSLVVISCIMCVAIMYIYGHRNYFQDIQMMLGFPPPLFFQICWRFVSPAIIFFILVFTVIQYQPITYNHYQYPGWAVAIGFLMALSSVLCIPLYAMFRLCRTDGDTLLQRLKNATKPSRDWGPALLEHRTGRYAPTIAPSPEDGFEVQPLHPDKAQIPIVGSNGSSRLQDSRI

[2] = target: T2, Sodium- and chloride-dependent glycine transporter 2 (Homo sapiens, UniProt Q9Y345); assay: Inhibition of [3H]glycine uptake at GlyT2
T2 sequence (Q9Y345 whole entry): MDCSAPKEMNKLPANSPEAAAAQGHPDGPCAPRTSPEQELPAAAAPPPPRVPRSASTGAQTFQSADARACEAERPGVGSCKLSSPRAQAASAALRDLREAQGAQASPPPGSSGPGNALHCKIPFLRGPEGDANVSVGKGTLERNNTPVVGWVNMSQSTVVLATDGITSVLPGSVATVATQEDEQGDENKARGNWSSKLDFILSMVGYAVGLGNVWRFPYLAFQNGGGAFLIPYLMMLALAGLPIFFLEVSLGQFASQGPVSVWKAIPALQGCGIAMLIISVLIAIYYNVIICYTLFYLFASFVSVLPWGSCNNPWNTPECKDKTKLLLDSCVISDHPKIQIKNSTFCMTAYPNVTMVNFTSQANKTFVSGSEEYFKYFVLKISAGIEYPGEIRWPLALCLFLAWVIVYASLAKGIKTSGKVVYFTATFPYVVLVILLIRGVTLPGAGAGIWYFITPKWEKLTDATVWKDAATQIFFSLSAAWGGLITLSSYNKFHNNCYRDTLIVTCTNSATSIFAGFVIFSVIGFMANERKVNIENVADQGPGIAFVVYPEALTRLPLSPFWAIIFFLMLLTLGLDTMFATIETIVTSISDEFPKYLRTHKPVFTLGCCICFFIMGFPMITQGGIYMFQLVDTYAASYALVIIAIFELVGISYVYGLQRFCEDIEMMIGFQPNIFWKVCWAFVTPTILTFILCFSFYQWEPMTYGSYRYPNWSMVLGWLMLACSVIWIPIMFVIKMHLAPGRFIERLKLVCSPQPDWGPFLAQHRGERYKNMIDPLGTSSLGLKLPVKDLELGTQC

[3] = target: Nociceptin receptor (Homo sapiens, UniProt P41146); assay: Displacement of [3H]NOP from human NOP receptor expressed in HEK293 cells; format: cell-based
Sequence of Nociceptin receptor (P41146 whole entry): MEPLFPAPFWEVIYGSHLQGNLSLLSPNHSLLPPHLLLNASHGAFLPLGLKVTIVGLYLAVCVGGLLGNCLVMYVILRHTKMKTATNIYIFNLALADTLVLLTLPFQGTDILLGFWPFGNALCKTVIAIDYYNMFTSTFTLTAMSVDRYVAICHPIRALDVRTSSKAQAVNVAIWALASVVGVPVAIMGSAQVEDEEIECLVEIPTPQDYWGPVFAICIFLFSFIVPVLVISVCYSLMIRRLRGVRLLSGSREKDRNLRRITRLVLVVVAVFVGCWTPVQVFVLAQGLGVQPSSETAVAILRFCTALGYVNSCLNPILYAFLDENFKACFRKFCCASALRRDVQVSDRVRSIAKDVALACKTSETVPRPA
In short: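 Radioligand binding using membranes from HEK293 cells stably (permanently) transfected with human NOP receptor; displacement of [3H]-NOP measured.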

| EC50 [1] | EC50 [2] | SMILES | IC50 [3] |
| --- | --- | --- | --- |
| 48 nM |  | O=C1NCC(c2ccccc2)C12CCN(C1CCCCC1c1ccc(F)cc1)CC2 (single isomer, unassigned; diastereomer 2) |  |
| 1300 nM | 8.36 µM | O=C1NC[C@H](c2ccc(F)cc2)C12CCN([C@H]1CCCC[C@H]1c1ccc(F)cc1)CC2 |  |
| 36 nM | 39.9 µM | O=C1NC[C@H](c2ccc(F)cc2)C12CCN([C@@H]1CCCC[C@@H]1c1ccc(F)cc1)CC2 | > 10 µM |
| 270 nM |  | O=C1NCC(c2ccc(Cl)c(Cl)c2)C12CCN(C1CCCCC1c1ccc(F)cc1)CC2 (single isomer, unassigned; diastereomer 1) |  |
| 1060 nM | > 30 µM | O=C1NC[C@@H](c2ccc(F)cc2)C12CCN([C@H]1CCCC[C@H]1c1ccc(F)cc1)CC2 |  |
| 129 nM |  | O=C1NCC(c2ccc(F)cc2)C12CCN(C1CCCCC1c1ccc(C(F)(F)F)cc1)CC2 (single isomer, unassigned; diastereomer 3) |  |
| 167 nM |  | O=C1NCC(c2ccccc2)C12CCN(C1CCCCC1c1ccc(F)cc1)CC2 (single isomer, unassigned; diastereomer 1) |  |
| 2880 nM |  | O=C1NC[C@H](c2ccccc2)C12CCN([C@@H]1CCCC[C@@H]1c1ccccc1)CC2 |  |
| 2330 nM |  | O=C1NCC(c2ccc(F)cc2)C12CCN(C1CCCCC1c1ccc(C(F)(F)F)cc1)CC2 (single isomer, unassigned; diastereomer 1) |  |
| 113 nM |  | COc1ccc(C2CNC(=O)C23CCN(C2CCCCC2c2ccc(F)cc2)CC3)cc1 (stereo unspecified) |  |
| 1130 nM |  | COc1ccc(C2CNC(=O)C23CCN(C2CCCCC2c2ccc(C)cc2)CC3)cc1 (single isomer, unassigned; diastereomer 1) |  |
| 2190 nM |  | O=C1NCC(c2ccc(Cl)c(Cl)c2)C12CCN(C1CCCCC1c1ccc(F)cc1)CC2 (single isomer, unassigned; diastereomer 2) |  |
| 953 nM |  | O=C1NCC(c2ccc(F)cc2)C12CCN(C1CCCCC1c1ccc(C(F)(F)F)cc1)CC2 (single isomer, unassigned; diastereomer 2) |  |
| 16600 nM |  | COc1ccc(C2CNC(=O)C23CCN(C2CCCCC2c2ccc(C)cc2)CC3)cc1 (single isomer, unassigned; diastereomer 2) |  |
| 43 nM | 16.7 µM | O=C1NC[C@@H](c2ccc(F)cc2)C12CCN([C@@H]1CCCC[C@@H]1c1ccc(F)cc1)CC2 | > 10 µM |
| 2830 nM |  | O=C1NC[C@@H](c2ccccc2)C12CCN([C@@H]1CCCC[C@@H]1c1ccccc1)CC2 |  |
| 91 nM |  | O=C1NCC(c2ccc(F)cc2)C12CCN(C1CCCCC1c1ccc(C(F)(F)F)cc1)CC2 (stereo in doubt) |  |

| SMILES | EC50 [1] | EC50 [2] | IC50 [3] |
| --- | --- | --- | --- |
| O=C1NC[C@@H](c2ccccc2)C12CCN([C@H]1CCCC[C@H]1c1ccccc1)CC2 | 246 nM | 39.6 µM | > 10 µM |
| O=C1NCC(c2ccccc2)C12CCN(C1CCCCC1c1ccccc1)CC2 (stereo unspecified) | 232 nM | 25 µM | > 10 µM |
| O=C1NC[C@H](c2ccccc2)C12CCN([C@H]1CCCC[C@H]1c1ccccc1)CC2 | 61 nM |  | > 10 µM |

Reference: ChEMBL document CHEMBL1138975, “Design and synthesis of 4-substituted-8-(2-phenyl-cyclohexyl)-2,8-diaza-spiro[4.5]decan-1-one as a novel class of GlyT1 inhibitors: achieving selectivity against the mu opioid and nociceptin/orphanin FQ peptide (NOP) receptors” (Bioorg Med Chem Lett, 2006)
